ChEMBL document CHEMBL1649111, “Restoration of susceptibility of intracellular methicillin-resistant Staphylococcus aureus to beta-lactams: comparison of strains, cells, and antibiotics” (Antimicrob Agents Chemother, 2008)
Converted amounts (≈) assume the structure as drawn.

Columns and labels:
[1] = test system: Staphylococcus aureus; assay: Bacteriostatic activity against hospital acquired methicillin-resistant Staphylococcus aureus N4120032 infected in human THP-1 cells assessed as decrease in bacterial growth after 24 hrs at pH 5.5; assay type: functional
In short: (§1)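 Human THP-1 macrophages infected with each S. aureus strain. Cloxacillin added extracellularly at about 0.01× to 100× the broth MIC measured at pH 5.5, with gentamicin 0.5 mg/liter to stop extracellular growth. Incubated 24 h. CFU counted per mg cell protein as change from the post-phagocytosis inoculum, n = 3. Emin, Emax and EC50 from a Hill fit; static concentration by graphical interpolation.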

[2] = test system: Staphylococcus aureus; assay: Antimicrobial activity against intracellular beta-lactamase negative methicillin-susceptible Staphylococcus aureus ATCC 25923 infected in activated human THP-1 cells assessed as decrease in bacterial count from original inoculum at high compound concentration after 24 hrs at pH 7.4; assay type: functional
[3] = test system: Staphylococcus aureus; assay: Bacteriostatic activity against Panton-valentine leukocidin positive community acquired methicillin-resistant Staphylococcus aureus NRS192 infected in human THP-1 cells assessed as decrease in bacterial growth after 24 hrs at pH 5.5; assay type: functional; in short: as §1
[4] = test system: Staphylococcus aureus; assay: Antimicrobial activity against hospital acquired methicillin-resistant Staphylococcus aureus N4120210 obtained from urinary tract infection of patient infected in human THP-1 cells assessed as increase in bacterial count from original inoculum at low compound concentration after 24 hrs at pH 5.5; assay type: functional, Urine
In short: (§2)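 Bacteria phagocytosed by unactivated human THP-1 macrophages, then incubated 24 h with extracellular antibiotic at about 0.01× to 100× the pH 5.5 broth MIC. CFU per mg cell protein counted against the original inoculum, n = 3. A Hill-equation fit (slope factor 1) gave Emin and Emax, extrapolated to infinitely low and high concentration, and EC50. Static concentration was graphically interpolated.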

[5] = test system: Staphylococcus aureus; assay: Antimicrobial activity against Panton-valentine leukocidin positive community acquired methicillin-resistant Staphylococcus aureus N4042228 infected in human THP-1 cells assessed as increase in bacterial count from original inoculum at low compound concentration after 24 hrs at pH 5.5; assay type: functional; in short: as §2
[6] = test system: Staphylococcus aureus; assay: Antimicrobial activity against Panton-valentine leukocidin positive community acquired methicillin-resistant Staphylococcus aureus NRS192 obtained from patient with pneumonia and septic arthritis by broth microdilution method at pH 7.4; assay type: functional
In short: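 Minimal inhibitory concentration by broth microdilution at pH 7.4, read in mg/liter. The MRSA genotype was confirmed by mecA PCR, and the SCCmec subgroup was assigned by multiplex PCR.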

[7] = test system: Staphylococcus aureus; assay: Antimicrobial activity against intracellular beta-lactamase negative methicillin-susceptible Staphylococcus aureus ATCC 25923 infected in human keratinocytes assessed as decrease in bacterial count from original inoculum at high compound concentration after 24 hrs at pH 7.4; assay type: functional
In short: (§3)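 Primary human skin keratinocytes or Calu-3 bronchial epithelial cells infected with MSSA ATCC 25923 at 5 × 10⁷ to 1 × 10⁸ bacteria/ml, 2 h internalization. Postphagocytosis inoculum 1.5 × 10⁶ to 3.0 × 10⁶ CFU/mg protein. Cloxacillin concentration range for 24 h; CFU/mg protein change vs. inoculum (n = 3). Hill fit gives Emin/Emax; static concentration by graphical interpolation.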

[8] = test system: Staphylococcus aureus; assay: Bacteriostatic activity against intracellular beta-lactamase negative methicillin-susceptible Staphylococcus aureus ATCC 25923 infected in activated human THP-1 cells assessed as decrease in bacterial growth after 24 hrs at pH 7.4; assay type: functional
In short: (§4)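 THP-1 cells activated by 24-h culture with phorbol myristate acetate 2 mg/liter, then infected like unactivated THP-1. Cloxacillin dose range in mg/liter for 24 h. CFU per mg cell protein relative to the original inoculum, n = 3. Emin and Emax extrapolated from a Hill fit (slope 1), with EC50 as total drug; static concentration by graphical interpolation.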

[9] = test system: Staphylococcus aureus; assay: Antimicrobial activity against hospital acquired methicillin-resistant Staphylococcus aureus ATCC 33591 infected in human THP-1 cells assessed as increase in bacterial count from original inoculum at low compound concentration after 24 hrs at pH 5.5; assay type: functional; in short: as §2
[10] = test system: Staphylococcus aureus; assay: Bacteriostatic activity against intracellular hospital acquired methicillin-resistant Staphylococcus aureus ATCC 33591 infected in human Calu3 cells assessed as decrease in bacterial growth after 24 hrs at pH 7.4; assay type: functional, Calu-3
In short: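 Primary human skin keratinocytes or Calu-3 bronchial epithelial cells, given an inoculum of 5 × 10⁷ to 1 × 10⁸ bacteria/ml and 2 h for internalization. Post-phagocytosis load 1.5 × 10⁶ to 3.0 × 10⁶ CFU per mg cell protein. Cloxacillin dose range in mg/liter for 24 h, n = 3. Hill-derived Emin, Emax and EC50; static concentration interpolated.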

[11] = test system: Staphylococcus aureus; assay: Antimicrobial activity against hospital acquired methicillin-resistant Staphylococcus aureus N4120210 obtained from urinary tract infection patient by broth microdilution method at pH 5.5; assay type: functional; conditions: N4120210, Urine
[12] = test system: Staphylococcus aureus; assay: Antimicrobial activity against hospital acquired methicillin-resistant Staphylococcus aureus ATCC 33591 infected in human THP-1 cells assessed as decrease in bacterial count from original inoculum at high compound concentration after 24 hrs at pH 7.4; assay type: functional
[13] = test system: Staphylococcus aureus; assay: Antimicrobial activity against intracellular beta-lactamase negative methicillin-susceptible Staphylococcus aureus ATCC 25923 infected in activated human THP-1 cells assessed as increase in bacterial count from original inoculum at low compound concentration after 24 hrs at pH 7.4; assay type: functional
[14] = test system: Staphylococcus aureus; assay: Antimicrobial activity against intracellular beta-lactamase negative methicillin-susceptible Staphylococcus aureus ATCC 25923 infected in human keratinocytes assessed as increase in bacterial count from original inoculum at low compound concentration after 24 hrs at pH 7.4; assay type: functional; in short: as §3
[15] = test system: Staphylococcus aureus; assay: Bacteriostatic activity against hospital acquired methicillin-resistant Staphylococcus aureus HMC546 infected in human THP-1 cells assessed as decrease in bacterial growth after 24 hrs at pH 5.5; assay type: functional; in short: as §1
[16] = test system: Staphylococcus aureus; assay: Antimicrobial activity against beta-lactamase negative methicillin-susceptible Staphylococcus aureus ATCC 25923 infected in human THP-1 cells assessed as decrease in bacterial growth after 24 hrs at pH 7.4; assay type: functional, organism-based; conditions: ATCC 25923, THP-1, 24 h
[17] = test system: Staphylococcus aureus; assay: Antimicrobial activity against constitutive beta-lactamase negative methicillin-resistant Staphylococcus aureus COL NRS100 by broth microdilution method at pH 5.5; assay type: functional
[18] = test system: Staphylococcus aureus; assay: Bacteriostatic activity against intracellular hospital acquired methicillin-resistant Staphylococcus aureus ATCC 33591 infected in activated human THP-1 cells assessed as decrease in bacterial growth after 24 hrs at pH 7.4; assay type: functional; in short: as §4
[19] = test system: Staphylococcus aureus; assay: Antimicrobial activity against Panton-valentine leukocidin positive community acquired methicillin-resistant Staphylococcus aureus N4090440 obtained from wound infection of patient by broth microdilution method at pH 5.5; assay type: functional
[20] = test system: Staphylococcus aureus; assay: Antimicrobial activity against intracellular beta-lactamase negative methicillin-susceptible Staphylococcus aureus ATCC 25923 infected in human Calu3 cells assessed as decrease in bacterial growth after 24 hrs at pH 7.4; assay type: functional, organism-based; conditions: ATCC 25923, Calu-3, 24 h
In short: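 Calu-3 bronchial epithelial cells, grown in uncoated flasks, were infected with 5 × 10⁷ to 1 × 10⁸ bacteria/ml for 2 h, giving 1.5 × 10⁶ to 3.0 × 10⁶ CFU/mg protein after phagocytosis. Cells were then exposed 24 h to a range of cloxacillin concentrations (mg/liter). CFU change per mg protein was measured (n = 3). A Hill fit with slope 1 gave Emax and EC50, and the static concentration was interpolated.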

[21] = test system: Staphylococcus aureus; assay: Antimicrobial activity against hospital acquired methicillin-resistant Staphylococcus aureus N4120210 obtained from urinary tract infection of patient infected in human THP-1 cells assessed as decrease in bacterial count from original inoculum at high compound concentration after 24 hrs at pH 5.5; assay type: functional, Urine; in short: as §2

Q: Which Activity [1] does the source give for Cc1onc(-c2ccccc2Cl)c1C(=O)N[C@@H]1C(=O)N2[C@@H]1SC(C)(C)[C@@H]2C(=O)O [CLOXACILLIN] here?
A: 33.1 ×MIC

Q: What about the log10cfu [2] of the same molecule?
A: 0.9

Q: What about the Activity [3] of the same molecule?
A: 16.6 ×MIC

Q: And the log10cfu [4]?
A: 2.6

Q: What about the log10cfu [5] of the same molecule?
A: 2.68

Q: And the MIC [6]?
A: 1 µg/mL (≈ 2.29 µM)

Q: What about the log10cfu [7] of the same molecule?
A: 0.95

Q: And the Activity [8]?
A: 1.3 mg/L

Q: What about the log10cfu [9] of the same molecule?
A: 2.27

Q: And the Activity [10]?
A: 1 mg/L

Q: And the MIC [11]?
A: 0.06 µg/mL (≈ 0.138 µM)

Q: What about the log10cfu [12] of the same molecule?
A: 0.55

Q: What about the log10cfu [13] of the same molecule?
A: 3.05

Q: What about the log10cfu [14] of the same molecule?
A: 2.64

Q: What about the Activity [15] of the same molecule?
A: 11.7 ×MIC

Q: And the EC50 [16]?
A: 0.27 µg/mL (≈ 0.619 µM)

Q: What about the MIC [17] of the same molecule?
A: 0.25 µg/mL (≈ 0.574 µM)

Q: And the Activity [18]?
A: 1 mg/L

Q: And the MIC [19]?
A: 0.03 µg/mL (≈ 0.0688 µM)

Q: And the EC50 [20]?
A: 0.52 µg/mL (≈ 1.19 µM)

Q: What about the log10cfu [21] of the same molecule?
A: 0.63
